For data set [1], the system named is COS-7. Description: Cytotoxicity against Green monkey COS-7 cells assessed as reduction in cell viability incubated for 24 hrs by MTT assay. The class given is toxicity, cell-based. The following applies: chlorocebus aethiops, cos-7, 24 h. The procedure, abridged:
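COS-7 cells seeded at 2.5 × 10^4 per well, grown 24 h at 37 °C in 5% CO2, then treated 24 h with 20, 40, 100 or 200 μM compound in media with 1% DMSO (4 wells each). MTT 1.2 mM in PBS for 2 h in the dark, lysis in 0.1% NP-40/isopropanol with HCl, A564 read; CC50 and CC90 taken as concentrations giving 50% and 90% loss of viability.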
For orientation: Tetrazolium dyes change colour on reduction, which living cells bring about.

The nature of data set [2]: Inhibition of full length chicken phosphorylated myosin 2 smooth muscle isoform derived from gizzard ATPase activity assessed as reduction in steady-state rabbit F-actin-activated Mg2+ ATPase activity incubated for 6 to 24 mins in presence of ATPase buffer at 7.0 containing Mgcl2 and ATP by fluorescence-based assay. The class given is tissue-based, Gallus gallus.
A short description of data set [3]: Inhibition of full length bovine Myosin-2 cardiac muscle isoform from left ventricle ATPase activity assessed as reduction in steady-state rabbit F-actin-activated Mg2+ ATPase activity incubated for 6 to 24 mins in presence of ATPase buffer at 7.0 containing Mgcl2 and ATP by fluorescence-based assay. Set-up: species or system Bos taurus, Heart left ventricle.

Data set [4] can be described thus: Selectivity index, ratio of IC50 for inhibition of full length bovine cardiac muscle myosin II ATPase activity to IC50 for inhibition of full length rabbit skeletal muscle myosin II ATPase activity.
The test system of data set [5] is COS-7. The data set can be described thus: Inhibition of Non-muscle myosin IIB in African green monkey COS-7 cells assessed as inhibition of cytokinesis by measuring increase in nuclei to cell ratio (N/C) at 40 uM incubated for 24 hrs by fluorescein-diacetate, Hoechst 33342 and propidium iodide staining based fluorescence microscopy relative to control. The following applies: Chlorocebus aethiops. The procedure, abridged: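 COS-7 cells (4,000/well) preincubated 24 h at 37 °C in 5% CO2, then exposed 24 h to 40 μM compound, final 1% DMSO. Media and 1% DMSO served as negative controls; para-aminoblebbistatin 20 μM and blebbistatin 10 μM as positive controls. Stained 10 min with FDA 6 μM, Hoechst 33342 10 μM and PI 4 μM, then imaged; N/C counted excluding PI-positive nuclei. Triplicate wells, ≥2 experiments, ≥600 cells per well.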

Data set [6] is described as follows: Kinetic solubility of the compound in 2.5% DMSO/PBS at pH 7.4 incubated for 1 hrs by nephelometry. The class given is physicochemical. The following applies: buffer, pH 7.4, 1 h. The essentials: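 DMSO stock (20 mM) added to PBS pH 7.4, then serially diluted in quadruplicate at a constant 2.5% DMSO. Plates shaken 2 min, incubated 1 h at 37 °C, shaken 3 min, and turbidity read by nephelometry; average blank subtracted.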

Data set [7] is described as follows: Inhibition of full length rabbit myosin 2 skeletal muscle isoform derived from Psoas muscle ATPase activity assessed as reduction in steady-state rabbit F-actin-activated Mg2+ ATPase activity incubated for 6 to 24 mins in presence of ATPase buffer at 7.0 containing Mgcl2 and ATP by fluorescence-based assay. The class given is tissue-based, Oryctolagus cuniculus.

The nature of data set [8]: Hydrolytic stability of the compound ATPase assay buffer at pH 7 containing Mgcl2 and ATP assessed as half life by UV-visible spectrophotometry. The class given is physicochemical. The procedure, abridged:
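Compound diluted from 20 mM DMSO stock to 8 μM final (2% DMSO) in ATPase buffer: 10 mM MOPS pH 7.0, 50 mM NaCl, 0.1 mM EGTA, 5 mM MgCl2, 2 mM ATP, 1 mM DTT. Kept sealed at 30 °C; UV-vis spectrum (0.5 nm steps, 1 cm quartz) recorded at start and every 24 h against fresh reference solutions.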

pIC50: −log10 of the molar value. Active and inactive are the calls of the source. No cut-off for these calls is given here.

For `CCOCCC/N=C(\C)c1c(O)c2ccccc2oc1=O`, the CC10 in the data set with COS-7 [1] is 53 µM. Besides, the CC50 (usually the concentration giving 50% cytotoxicity) in the data set with COS-7 [1] is 980 µM. The pIC50 – broadly, −log10 of the IC50, conventionally taken in molar units – in data set [2] was no more than 4.00; in data set [3], 5.09; in data set [7] it was 5.60. In addition, in data set [4], the Ratio IC50 turned out to be 3.2. In addition, the inhibition entry with COS-7 [5] is “inactive”. The same compound gave a Kinetic_solubility in data set [6] greater than 1250 µM.
Take `C/C(=N\Cc1ccccc1)c1c(O)c2ccccc2oc1=O`: the pIC50 in data set [2] was no more than 4.00. Moreover, the t1/2 in data set [8] was greater than 6 days. For the same compound, the inhibition entry with COS-7 [5] is “inactive”.
With `O=c1oc2ccccc2c(O)c1/C=N/Cc1ccccc1`, the pIC50 in data set [2], in data set [3] and in data set [7] was no more than 4.00 throughout. Moreover, in data set [8], the t1/2 is 2.5 days. Besides, the inhibition entry in the data set with COS-7 [5] was “inactive”.

The values are drawn from ChEMBL document CHEMBL5352477, “Isoform selectivities of novel 4-hydroxycoumarin imines as inhibitors of myosin II” (Eur J Med Chem, 2023).
